Activity and IC50 data for one molecule are collected here from ChEMBL document CHEMBL1148948, “Biotransformation of nobiletin by Aspergillus niger and the antimutagenic activity of a metabolite, 4'-hydroxy-5,6,7,8,3'-pentamethoxyflavone” (2004).

The test system of test [1] is Salmonella typhimurium. Kind of test: Inhibition of furyfuramide-induced SOS response to alteration in DNA synthesis in Salmonella Typhimurium TA1535 carrying pSK1002 containing umuC'-lacZ fused gene at 0.6 mM. It is filed as functional, Salmonella enterica subsp. enterica serovar Typhimurium. Also on record: scale not given: the % may be the effect or the level left. In outline: (§1)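 S. typhimurium TA1535/pSK1002 (umuC′-′lacZ fusion on the plasmid). The overnight culture was diluted 50-fold in fresh TGA medium and grown at 37 °C to A600 0.25-0.30. SOS induction was read as β-galactosidase activity in Miller units. The S9 mix used rat liver S9 (phenobarbital/5,6-benzoflavone-pretreated males) with G-6-P, NADH and NADPH cofactors.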

For test [2], the system named is Salmonella typhimurium. Kind of test: Inhibition of MeIQ-induced SOS response to alteration in DNA synthesis in Salmonella Typhimurium TA1535 carrying pSK1002 containing umuC'-lacZ fused gene. The following applies: Salmonella enterica, read-out: ID50 (the source's name). It is filed as functional, Salmonella enterica subsp. enterica serovar Typhimurium. The procedure, abridged: as §1

In test [3] the test system is Salmonella typhimurium. Kind of test: Antimutagenic activity in Salmonella Typhimurium TA1535 carrying pSK1002 containing umuC'-lacZ fused gene assessed as suppression of Trp-P-1-induced SOS response to alteration in DNA synthesis at 0.6 mM measured by beta-galactosidase activity by Umu test. It is filed as functional, Salmonella enterica subsp. enterica serovar Typhimurium. The procedure, abridged: as §1

In test [4] the test system is Salmonella typhimurium. Put plainly: Antimutagenic activity in Salmonella Typhimurium TA1535 carrying pSK1002 containing umuC'-lacZ fused gene assessed as suppression of MeIQ-induced SOS response to alteration in DNA synthesis at 0.3 mM measured by beta-galactosidase activity by Umu test. The class given is functional, Salmonella enterica subsp. enterica serovar Typhimurium. In outline:
as §1

The test system of test [5] is Salmonella typhimurium. Put plainly: Antimutagenic activity in Salmonella Typhimurium TA1535 carrying pSK1002 containing umuC'-lacZ fused gene assessed as suppression of 0.1 j/M2 UV light-induced SOS response to alteration in DNA synthesis at 0.05 mM measured by beta-galactosidase activity by Umu test. The class given is functional, Salmonella enterica subsp. enterica serovar Typhimurium. In outline:
as §1

Test [6] concerns Salmonella typhimurium. Kind of test: Antimutagenic activity in Salmonella Typhimurium TA1535 carrying pSK1002 containing umuC'-lacZ fused gene assessed as suppression of activated Trp-P-1-induced SOS response to alteration in DNA synthesis at 0.05 mM measured by beta-galactosidase activity by Umu test. It is filed as functional, Salmonella enterica subsp. enterica serovar Typhimurium. In outline: as §1

The subject of test [7] is Salmonella typhimurium. Put plainly: Antimutagenic activity in Salmonella Typhimurium TA1535 carrying pSK1002 containing umuC'-lacZ fused gene assessed as suppression of furyfuramide-induced SOS response to alteration in DNA synthesis at 0.6 mM measured by beta-galactosidase activity by Umu test. The class given is functional, Salmonella enterica subsp. enterica serovar Typhimurium. The procedure, abridged:
as §1

For test [8], the system named is Salmonella typhimurium. Put plainly: Antimutagenic activity in Salmonella Typhimurium TA1535 carrying pSK1002 containing umuC'-lacZ fused gene assessed as suppression of MeIQ-induced SOS response to alteration in DNA synthesis at 0.1 mM measured by beta-galactosidase activity by Umu test. The class given is functional, Salmonella enterica subsp. enterica serovar Typhimurium. In outline:
as §1

The test system of test [9] is Salmonella typhimurium. Kind of test: Antimutagenic activity in Salmonella Typhimurium TA1535 carrying pSK1002 containing umuC'-lacZ fused gene assessed as suppression of Trp-P-1-induced SOS response to alteration in DNA synthesis at 0.3 mM measured by beta-galactosidase activity by Umu test. The class given is functional, Salmonella enterica subsp. enterica serovar Typhimurium. In outline:
as §1

Test [10] deals with Salmonella typhimurium. Put plainly: Antimutagenic activity in Salmonella Typhimurium TA1535 carrying pSK1002 containing umuC'-lacZ fused gene assessed as suppression of activated MeIQ-induced SOS response to alteration in DNA synthesis at 0.05 mM measured by beta-galactosidase activity by Umu test. It is filed as functional, Salmonella enterica subsp. enterica serovar Typhimurium. The procedure, abridged: as §1

Test [11] concerns Salmonella typhimurium. Put plainly: Antimutagenic activity in Salmonella Typhimurium TA1535 carrying pSK1002 containing umuC'-lacZ fused gene assessed as suppression of Trp-P-1-induced SOS response to alteration in DNA synthesis measured by beta-galactosidase activity by Umu test. It is filed as functional, organism-based. The conditions noted are these: Salmonella enterica subsp. enterica serovar Typhimurium. The procedure, abridged: as §1

In test [12] the test system is Salmonella typhimurium. Kind of test: Inhibition of Trp-P-1-induced SOS response to alteration in DNA synthesis in Salmonella Typhimurium TA1535 carrying pSK1002 containing umuC'-lacZ fused gene. The class given is functional, Salmonella enterica subsp. enterica serovar Typhimurium. The conditions noted are these: Salmonella enterica, read-out: ID50 (the source's name). The procedure, abridged:
as §1

Test [13] concerns Salmonella typhimurium. Kind of test: Antimutagenic activity in Salmonella Typhimurium TA1535 carrying pSK1002 containing umuC'-lacZ fused gene assessed as suppression of furyfuramide-induced SOS response to alteration in DNA synthesis at 0.05 mM measured by beta-galactosidase activity by Umu test. It is filed as functional, Salmonella enterica subsp. enterica serovar Typhimurium. The procedure, abridged:
as §1

Test [14] deals with Salmonella typhimurium. Kind of test: Inhibition of activated MeIQ-induced SOS response to alteration in DNA synthesis in Salmonella Typhimurium TA1535 carrying pSK1002 containing umuC'-lacZ fused gene at 0.6 mM. Further details: scale not given: the % may be the effect or the level left. It is filed as functional, Salmonella enterica subsp. enterica serovar Typhimurium. The procedure, abridged:
as §1

The test system of test [15] is Salmonella typhimurium. Kind of test: Antimutagenic activity in Salmonella Typhimurium TA1535 carrying pSK1002 containing umuC'-lacZ fused gene assessed as suppression of 0.1 j/M2 UV light-induced SOS response to alteration in DNA synthesis at 0.6 mM measured by beta-galactosidase activity by Umu test. It is filed as functional, Salmonella enterica subsp. enterica serovar Typhimurium. The procedure, abridged:
as §1

In test [16] the test system is Salmonella typhimurium. Put plainly: Antimutagenic activity in Salmonella Typhimurium TA1535 carrying pSK1002 containing umuC'-lacZ fused gene assessed as suppression of activated MeIQ-induced SOS response to alteration in DNA synthesis at 0.1 mM measured by beta-galactosidase activity by Umu test. The class given is functional, Salmonella enterica subsp. enterica serovar Typhimurium. The procedure, abridged: as §1

The subject of test [17] is Salmonella typhimurium. Kind of test: Inhibition of activated MeIQ-induced SOS response to alteration in DNA synthesis in Salmonella Typhimurium TA1535 carrying pSK1002 containing umuC'-lacZ fused gene. The conditions noted are these: Salmonella enterica, read-out: ID50 (the source's name). The class given is functional, Salmonella enterica subsp. enterica serovar Typhimurium. In outline:
as §1

In test [18] the test system is Salmonella typhimurium. Put plainly: Antimutagenic activity in Salmonella Typhimurium TA1535 carrying pSK1002 containing umuC'-lacZ fused gene assessed as suppression of activated Trp-P-1-induced SOS response to alteration in DNA synthesis at 0.1 mM measured by beta-galactosidase activity by Umu test. It is filed as functional, Salmonella enterica subsp. enterica serovar Typhimurium. The procedure, abridged:
as §1

The source made the active and inactive calls. The rule behind the calls is not given here.

On to `COc1cc(-c2cc(=O)c3c(OC)c(OC)c(OC)c(OC)c3o2)ccc1O`, for which the Activity was 28.7% with Salmonella typhimurium [1]; 168.9 Miller_unit in the test with Salmonella typhimurium [3]; 195.3 Miller_unit with Salmonella typhimurium [4]; 574.1 Miller_unit in the test on Salmonella typhimurium [5]; 283.7 Miller_unit with Salmonella typhimurium [6]; 443.7 Miller_unit in the test with Salmonella typhimurium [7]. Besides, the Activity amounted to 232.6 Miller_unit with Salmonella typhimurium [8]; 219.1 Miller_unit in the test on Salmonella typhimurium [9]; 394 Miller_unit in the test with Salmonella typhimurium [10]; 551.2 Miller_unit in the test on Salmonella typhimurium [13]; 58.2% in the test on Salmonella typhimurium [14]; 495.7 Miller_unit in the test with Salmonella typhimurium [15]. Further, the values for the Activity in the test on Salmonella typhimurium [16] and in the test with Salmonella typhimurium [18] were 376.3 Miller_unit and 233.2 Miller_unit, respectively. For the same molecule, the values for the IC50 with Salmonella typhimurium [2], in the test on Salmonella typhimurium [12] and in the test with Salmonella typhimurium [17] were 40 µM, 160 µM and 300 µM, respectively. Moreover, the result in the test with Salmonella typhimurium [11] was Active.
